T cruzi growth-1 = inhibitors of T. cruzi proliferation; T. cruzi beta-gal in NIH3T3, GalScreen luminescence, 90 h; 77,000 compounds, 5.9% hits; AID 624255; inhibition, % at 8.34 µM;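 active = mean inhibition above about 93%, with at least 55% of replicates each passing it, limit read from the data, passing the limit was not always enough; inconclusive = only one of those two conditions holds; inactive = neither condition holds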
IDH1 mut inh = inhibitors of human IDH1 R132H; IDH1 R132H reductase, diaphorase/resazurin fluorescence, 60 min; O75874; 70,000 compounds, 0.18% hits; inhibition, % at 10 µM; in the data active = inhibition above about 34%; inconclusive = no clear call, values can overlap the other calls; inactive = below about 11%;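 note: 0% = DMSO and 100% = no enzyme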
Target sequence (O75874 whole entry R132H): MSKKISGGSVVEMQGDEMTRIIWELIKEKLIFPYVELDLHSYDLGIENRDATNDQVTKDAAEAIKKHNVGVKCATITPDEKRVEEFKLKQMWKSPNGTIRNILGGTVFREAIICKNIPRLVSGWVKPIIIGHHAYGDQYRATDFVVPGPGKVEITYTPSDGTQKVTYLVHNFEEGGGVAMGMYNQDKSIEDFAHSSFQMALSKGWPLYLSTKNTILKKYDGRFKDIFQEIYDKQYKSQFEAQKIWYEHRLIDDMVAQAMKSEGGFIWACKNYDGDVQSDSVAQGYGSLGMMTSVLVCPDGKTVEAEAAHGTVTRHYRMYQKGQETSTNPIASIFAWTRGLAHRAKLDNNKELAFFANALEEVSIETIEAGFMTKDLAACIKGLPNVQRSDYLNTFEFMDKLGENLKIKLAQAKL
GASC1 inh = inhibitors of human demethylase GASC-1 KDM4C; Q9H3R0; GST-KDM4C 2-372, H3K9me3 peptide, LANCE TR-FRET; inhibition, % at 12.5 µM; 96,000 compounds, 0.15% hits;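 active = mean replicate inhibition above about 25%, with at least 55% of replicates also reaching it, limit read from the data, passing the limit was not always enough; inconclusive = only one of those two conditions met; inactive = neither condition met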
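Test system – GST-tagged GASC-1 (JMJD2C) catalytic fragment, aa 2-372 · Medium – HEPES buffer, pH 7.5, plus ascorbate · Reagent – H3K9me3 peptide with Fe(II)/2OG · Compound – one test concentration per compound · Timing – 30 min reaction, 60 min detection, RT · Technique – TR-FRET with Eu antibody and ULight streptavidin, EDTA stop · Read-out basis – inhibition from TR-FRET ratio decrease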
T cruzi growth-2 = blocks T. cruzi growth in NIH3T3 host cells; shares compounds with T cruzi growth-1; T. cruzi beta-gal in NIH3T3, GalScreen luminescence, 90 h; inhibition, % at 8.35 µM; 5,600 compounds, 72% hits;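 active = mean replicate inhibition above about 95% and at least 55% of replicates individually reaching it, limit read from the data; inconclusive = only one of the two criteria is met; inactive = neither criterion is met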
T cruzi growth-3 = blocks T. cruzi growth in NIH3T3 host cells; shares compounds with T cruzi growth-1; T. cruzi beta-gal in NIH3T3, GalScreen luminescence, 90 h; inhibition, % at 2.09 µM; 5,600 compounds, 21% hits; AID 651740;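 active = mean inhibition above about 95%, with at least 55% of replicates also reaching it, limit read from the data; inconclusive = meets just one of the two conditions; inactive = meets neither condition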;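 note: plate controls were neutral control median for no effect and positive control median for full effect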
NIH3T3 tox = NIH/3T3 (mouse) viability loss | 5,600 compounds, 14% hits | NIH/3T3 viability, CellTiter-Glo ATP luminescence, 90 h | cytotoxicity (signal decrease), % at 8.35 µM | shares compounds with T cruzi growth-1;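 active = mean signal decrease across replicates above about 35% based on untreated-well scatter, with enough replicates individually passing, limit read from the data; inconclusive = no rule stated though some were filed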;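 note: 0% = median of neutral control wells and 100% = median of positive control wells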
NIH3T3 tox 2 = cytotoxicity in mouse NIH/3T3 fibroblasts; 5,600 compounds, 56% hits; inhibition, % at 24.9 µM; NIH/3T3 viability, CellTiter-Glo ATP luminescence, 90 h; shares compounds with T cruzi growth-1;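 active = mean loss of cell viability signal at or above a set limit, and enough replicates individually reaching it; inconclusive = meets only the mean limit or only the replicate share; inactive = meets neither condition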;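 note: 0% = median of neutral control wells and 100% = median of positive control wells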
The depositor's hits bear a star; ? = inconclusive; / = no result shown. This excerpt belongs to a sample that is enriched for hits.

SMILES	T cruzi growth-1	IDH1 mut inh	GASC1 inh	T cruzi growth-2	T cruzi growth-3	NIH3T3 tox	NIH3T3 tox 2
Cc1ccc(-c2ccc([C@H]3[C@@H](CO)N4CCCCN(C(=O)Nc5ccccc5)C[C@@H]34)cc2)cc1	118.1*	/	-1.9	106.2*	85.8	9.9	77.7*
COCC#Cc1cnc2c(c1)C(=O)N([C@@H](C)CO)C[C@@H](C)[C@H](CN(C)Cc1ccc(-c3ccccc3)cc1)O2	120.5*	/	-0.4	108.9*	62.0	45.9*	106.4*
C/C=C/c1ccc2c(c1)O[C@H](CN(C)Cc1ccc(F)cc1)[C@H](C)CN([C@H](C)CO)S2(=O)=O	?	-2.6	-1.0	107.1*	63.0	14.6	104.4*
CCCNC(=O)N1CC2(CN(C(=O)C3CCC3)C2)c2c([nH]c3cc(OC)ccc23)[C@@H]1CO	/	/	-1.4	/	/	/	/
CN(C)CC(=O)N1[C@H](CO)[C@H](c2ccccc2)C12CN(C(=O)c1cccc(F)c1)C2	/	/	-0.6	/	/	/	/
C[C@H]1CCCCO[C@@H](CN(C)S(=O)(=O)c2ccccc2)[C@@H](C)CN([C@@H](C)CO)C(=O)c2cc(NC(=O)Nc3ccccc3)ccc2O1	84.1	-1.1	-0.9	/	/	/	/
CN(C)C(=O)[C@@]1(Cc2ccccc2N=[N+]=[N-])N=C(c2ccc(OCCCO)cc2)O[C@H]1c1ccccc1N=[N+]=[N-]	/	0.4	/	/	/	/	/
N#C[C@H]1[C@@H](c2ccc(C3=CCCCC3)cc2)[C@H](CO)N1S(=O)(=O)c1cccc(F)c1	100.0*	/	1.0	100.3*	63.7	44.7*	103.3*
COc1cccc(CO)c1OCC(=O)Nc1ccc(F)cc1	/	-0.2	/	/	/	/	/
COc1ccccc1-c1cn(CC[C@H]2CC[C@@H](NC(=O)C3CCC3)[C@@H](CO)O2)nn1	/	-0.5	5.6	/	/	/	/
CO[C@H]1CN(C)C(=O)c2ccc(NC(C)=O)cc2OC[C@H](C)N(CCc2ccccc2)C[C@@H]1C	/	/	-0.8	/	/	/	/
CCCNC(=O)N(C)C[C@@H]1Oc2cc(C#Cc3cccc(F)c3)ccc2S(=O)(=O)N([C@H](C)CO)C[C@H]1C	?	1.7	-3.9	105.7*	71.1	46.5*	94.1*
O=C(N[C@@H]1CC[C@@H](CCNS(=O)(=O)c2ccccc2)O[C@@H]1CO)c1cccnc1	41.2	-0.5	1.6	/	/	/	/
COc1ccc(CCNC(=S)n2cc(C)cn2)cc1OC	/	0.3	/	/	/	/	/
Cc1ccccc1S(=O)(=O)N1CCCCN2[C@H](CO)[C@H](c3ccc(-c4cncnc4)cc3)[C@@H]2C1	112.3*	/	5.1	101.4*	-0.9	4.6	1.9
CC(C)C#Cc1ccc2c(c1)O[C@H](CN(C)Cc1ccccc1)[C@@H](C)CN([C@@H](C)CO)S2(=O)=O	106.0*	0.2	-0.5	91.4	103.0*	-19.0	105.6*
O=C(C1CCC1)N1CCCCN2[C@H](CO)[C@@H](c3ccc(C#CC4CCCC4)cc3)[C@H]2C1	?	/	/	87.1	39.2	11.6	104.5*
C/C=C/c1ccc([C@H]2[C@@H](CO)N(C(C)=O)[C@@H]2CNC(=O)c2ccccc2)cc1	104.3*	/	-0.8	97.5*	-87.1	-23.9	-31.3
Cc1cccc(CN2CCC(CNC(=O)c3cc4cc5ccc(C)cc5nc4o3)CC2)c1	/	-0.2	/	/	/	/	/
Cc1ccc(S(=O)(=O)N(C)C[C@@H]2Oc3ncc(C#CCN(C)C)cc3C(=O)N([C@H](C)CO)C[C@@H]2C)cc1	13.6	-0.3	0.9	/	/	/	/
C[C@@H]1CN([C@@H](C)CO)C(=O)c2cc(NC(=O)Nc3cccc4ccccc34)ccc2O[C@@H](C)CCCCO[C@H]1CN(C)Cc1ccc(Cl)c(Cl)c1	121.6*	-0.4	0.3	106.9*	106.0*	23.7	8.4
CCCC(=O)Nc1ccc2c(c1)C(=O)N(C)[C@H]1CC[C@H](CC(=O)Nc3cccc(F)c3)O[C@@H]1CO2	/	/	1.2	/	/	/	/
CCNC(=O)C[C@@H]1CC[C@@H]2[C@H](COc3ccc(NC(=O)Nc4ccccc4OC)cc3C(=O)N2C)O1	19.8	/	-1.1	/	/	/	/
CC(C)CC#Cc1cnc2c(c1)C(=O)N([C@@H](C)CO)C[C@@H](C)[C@@H](CN(C)Cc1ccccc1F)O2	?	-1.5	-3.5	106.7*	89.0	?	31.5*
CCCC#Cc1ccc([C@H]2[C@@H](CO)N3CCCCN(S(=O)(=O)Cc4ccccc4)C[C@@H]23)cc1	82.5	/	-0.3	/	/	/	/
SMILES	T cruzi growth-1	IDH1 mut inh	GASC1 inh	T cruzi growth-2	T cruzi growth-3	NIH3T3 tox	NIH3T3 tox 2
C[C@H](CO)N1C[C@H](C)[C@H](CN(C)S(=O)(=O)c2ccc(Cl)cc2)OCCCC[C@H](C)Oc2ccc(NC(=O)C3CCCCC3)cc2C1=O	106.4*	0.0	0.9	110.8*	72.3	17.6	51.0*
O=C(COc1ccccc1C(=O)Nc1cccc(Cl)c1Cl)Nc1ccc(N2CCOCC2)c(Cl)c1	/	0.1	/	/	/	/	/
CCC(=O)N1CC[C@@H]2[C@@H](CO)Nc3ccc(-c4ccc(C(=O)N(C)C)cc4)cc3[C@@H]21	103.0*	/	0.0	104.0*	46.5	-40.4	-16.2
O=C(Nc1nccs1)[C@H]1[C@H](CO)[C@H]2Cn3c(ccc(-c4cncnc4)c3=O)[C@H]2N1CC1CCCC1	-21.0	/	4.5	/	/	/	/
CC(C)CN(C[C@@H]1N[C@@H](CO)[C@@H]1c1ccccc1)C(=O)CN(C)C	-34.4	/	-2.4	/	/	/	/
O=C(Nc1cc(F)ccc1F)N1CCCCN2[C@H](CO)[C@H](c3ccc(-c4cccnc4)cc3)[C@@H]2C1	61.8	/	-0.7	/	/	/	/
CO[C@@H]1CN(C)C(=O)c2ccc(NC(=O)C3CC3)cc2OC[C@H](C)N(C(=O)c2ccccn2)C[C@H]1C	56.1	0.2	1.3	/	/	/	/
C[C@H]1CN([C@@H](C)CO)C(=O)c2cc(/C=C/c3ccccc3)cnc2O[C@@H]1CN(C)C(=O)C1CCC1	?	0.1	-2.3	?	28.2	4.8	18.5
C[C@@H]1CCCCO[C@H](CN(C)C(=O)CCC(F)(F)F)[C@H](C)CN([C@@H](C)CO)C(=O)c2cc(NS(=O)(=O)c3ccc(Cl)cc3)ccc2O1	104.4*	-0.2	/	102.6*	68.1	11.2	71.6*
CCS(=O)(=O)Nc1ccc2c(c1)C(=O)N(C)C[C@@H](OC)[C@@H](C)CN(Cc1ccccn1)[C@H](C)CO2	22.9	-0.3	-0.1	/	/	/	/
COCC(=O)Nc1ccc2c(c1)C(=O)N(C)C[C@H](OC)[C@H](C)CN(Cc1cc(F)ccc1F)[C@H](C)CO2	104.9*	-0.2	1.7	1.0	10.6	1.8	?
C[C@@H]1CN([C@@H](C)CO)S(=O)(=O)c2ccc(-c3cncnc3)cc2O[C@@H]1CN(C)Cc1ccccc1	62.2	-0.4	3.2	/	/	/	/
